Test results from ChEMBL document CHEMBL1146459, “Production of biologically active taxoids by a callus culture of Taxus cuspidata” (2004).

What was measured:
OVCAR-8 = test: Growth inhibition of human OVCAR8 cells after 48 hrs by SRB assay; assay type: functional; conditions: OVCAR-8, 48 h
OVCAR-4 = test: Growth inhibition of human OVCAR4 cells after 48 hrs by SRB assay; assay type: functional; conditions: OVCAR-4, 48 h
HCT-116 = test: Growth inhibition of human HCT116 cells after 48 hrs by SRB assay; assay type: functional; conditions: HCT-116, 48 h
DU-145 = test: Growth inhibition of human DU145 cells after 48 hrs by SRB assay; assay type: functional; conditions: DU-145, 48 h
NCI-H226 = test: Growth inhibition of human NCI-H226 cells after 48 hrs by SRB assay; assay type: functional; conditions: NCI-H226, 48 h
SK-OV-3 = test: Growth inhibition of human SKOV3 cells after 48 hrs by SRB assay; assay type: functional; conditions: SK-OV-3, 48 h
[1] = Reversal of multidrug resistance in human 2780AD cells assessed as [3H]vincristine accumulation at 1 ug/mL after 2 hrs relative to control; assay type: functional, A2780 ADR
Procedure, shortened: (§1)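 Multidrug-resistant human ovarian cancer 2780AD cells were exposed to taxoids at 0.1, 1 or 10 µg/mL. Radiolabelled vincristine accumulated in the cells was measured as dpm/well, using means of triplicate determinations. Results are expressed as % of vincristine accumulated relative to the control experiment. They were also scored on a seven-level index according to the range of relative accumulation.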

[2] = Reversal of multidrug resistance in human 2780AD cells assessed as [3H]vincristine accumulation at 10 ug/mL after 2 hrs relative to control; assay type: functional, A2780 ADR; procedure, shortened: as §1
NCI-H522 = test: Growth inhibition of human NCI-H522 cells after 48 hrs by SRB assay; assay type: functional; conditions: NCI-H522, 48 h
MKN-28 = test: Growth inhibition of human MKN28 cells after 48 hrs by SRB assay; assay type: functional; conditions: MKN-28, 48 h
HCC 2998 = test: Growth inhibition of human HCC2998 cells after 48 hrs by SRB assay; assay type: functional; conditions: HCC 2998, 48 h
HT-29 = test: Growth inhibition of human HT-29 cells after 48 hrs by SRB assay; assay type: functional; conditions: HT-29, 48 h
[3] = Growth inhibition of human MKN1 cells after 48 hrs by SRB assay; assay type: functional; conditions: MKN-1, 48 h
[4] = Growth inhibition of human BSY1 cells after 48 hrs by SRB assay; assay type: functional; conditions: BSY-1, 48 h
SF-268 = test: Growth inhibition of human SF268 cells after 48 hrs by SRB assay; assay type: functional; conditions: SF-268, 48 h
PC-3 = test: Growth inhibition of human PC3 cells after 48 hrs by SRB assay; assay type: functional; conditions: PC-3, 48 h
MKN-74 = test: Growth inhibition of human MKN74 cells after 48 hrs by SRB assay; assay type: functional; conditions: MKN-74, 48 h
SNB-75 = test: Growth inhibition of human SNB75 cells after 48 hrs by SRB assay; assay type: functional; conditions: SNB-75, 48 h
[5] = Growth inhibition of human RXF631L cells after 48 hrs by SRB assay; assay type: functional; conditions: RXF 631, 48 h
LOX IMVI = test: Growth inhibition of human LOXIMVI cells after 48 hrs by SRB assay; assay type: functional
[6] = Reversal of multidrug resistance in human 2780AD cells assessed as [3H]vincristine accumulation at 0.1 ug/mL after 2 hrs relative to control; assay type: functional, A2780 ADR; procedure, shortened: as §1
[7] = read-out: LC50 (the source's name)
[8] = read-out: pLC50 (the source's name) (converted)

## C=C1[C@@H](OC(C)=O)CC[C@@]2(C)C[C@H](OC(C)=O)C3=C(C)C[C@H](OC(=O)C(C)CC)[C@@H]([C@@H](OC(C)=O)[C@H]12)C3(C)C (stereo partly specified)
OVCAR-8; read-out: GI50
  GI50: 37 µM
OVCAR-8; [7]
  CC50: > 100 µM
OVCAR-8; read-out: TGI
  TGI: > 100 µM
OVCAR-8; read-out: pGI50 (converted)
  GI50: 37.2 µM
OVCAR-8; read-out: pTGI (converted)
  TGI: 100 µM
OVCAR-4; read-out: GI50
  GI50: 21 µM
OVCAR-4; [7]
  CC50: > 100 µM
OVCAR-4; read-out: TGI
  TGI: > 100 µM
OVCAR-4; read-out: pGI50 (converted)
  GI50: 21.4 µM
OVCAR-4; [8]
  CC50: 100 µM
OVCAR-4; read-out: pTGI (converted)
  TGI: 100 µM
HCT-116; read-out: GI50
  GI50: 30 µM
HCT-116; [7]
  CC50: > 100 µM
HCT-116; read-out: TGI
  TGI: > 100 µM
HCT-116; read-out: pGI50 (converted)
  GI50: 30.2 µM
HCT-116; [8]
  CC50: 100 µM
HCT-116; read-out: pTGI (converted)
  TGI: 100 µM
DU-145; read-out: GI50
  GI50: 33 µM
DU-145; [7]
  CC50: > 100 µM
DU-145; read-out: TGI
  TGI: > 100 µM
DU-145; read-out: pGI50 (converted)
  GI50: 32.4 µM
DU-145; [8]
  CC50: 100 µM
DU-145; read-out: pTGI (converted)
  TGI: 100 µM
NCI-H226; read-out: GI50
  GI50: 32 µM
NCI-H226; [7]
  CC50: > 100 µM
NCI-H226; read-out: TGI
  TGI: > 100 µM
NCI-H226; read-out: pGI50 (converted)
  GI50: 32.4 µM
NCI-H226; [8]
  CC50: 100 µM
NCI-H226; read-out: pTGI (converted)
  TGI: 100 µM
SK-OV-3; read-out: GI50
  GI50: 68 µM
SK-OV-3; [7]
  CC50: > 100 µM
SK-OV-3; read-out: TGI
  TGI: > 100 µM
SK-OV-3; read-out: pGI50 (converted)
  GI50: 69.2 µM
SK-OV-3; [8]
  CC50: 100 µM
SK-OV-3; read-out: pTGI (converted)
  TGI: 100 µM
[1]
  Activity: 256%
[2]
  Activity: 701%
NCI-H522; read-out: GI50
  GI50: 15 µM
NCI-H522; [7]
  CC50: > 100 µM
NCI-H522; read-out: TGI
  TGI: 49 µM
NCI-H522; read-out: pGI50 (converted)
  GI50: 24 µM
NCI-H522; [8]
  CC50: 100 µM
NCI-H522; read-out: pTGI (converted)
  TGI: 49 µM
MKN-28; read-out: GI50
  GI50: 31 µM
MKN-28; [7]
  CC50: > 100 µM
MKN-28; read-out: TGI
  TGI: > 100 µM
MKN-28; read-out: pGI50 (converted)
  GI50: 30.9 µM
MKN-28; read-out: pLC50 (converted)
  CC50: > 100 µM
MKN-28; read-out: pTGI (converted)
  TGI: 100 µM
HCC 2998; read-out: GI50
  GI50: 27 µM
HCC 2998; [7]
  CC50: > 100 µM
HCC 2998; read-out: TGI
  TGI: > 100 µM
HCC 2998; read-out: pGI50 (converted)
  GI50: 27.5 µM
HCC 2998; [8]
  CC50: 100 µM
HCC 2998; read-out: pTGI (converted)
  TGI: 100 µM
HT-29; read-out: GI50
  GI50: 28 µM
HT-29; [7]
  CC50: > 100 µM
HT-29; read-out: TGI
  TGI: > 100 µM
HT-29; read-out: pGI50 (converted)
  GI50: 27.5 µM
HT-29; read-out: pLC50 (converted)
  CC50: > 100 µM
HT-29; read-out: pTGI (converted)
  TGI: 100 µM
[3]; read-out: GI50
  GI50: 49 µM
[3]; [7]
  CC50: > 100 µM
[3]; read-out: TGI
  TGI: > 100 µM
[3]; read-out: pGI50 (converted)
  GI50: 49 µM
[3]; read-out: pTGI (converted)
  TGI: 100 µM
[4]; read-out: GI50
  GI50: 30 µM
[4]; [7]
  CC50: > 100 µM
[4]; read-out: TGI
  TGI: > 100 µM
[4]; read-out: pGI50 (converted)
  GI50: 30.2 µM
[4]; read-out: pTGI (converted)
  TGI: 100 µM
SF-268; read-out: GI50
  GI50: 74 µM
SF-268; [7]
  CC50: > 100 µM
SF-268; read-out: TGI
  TGI: > 100 µM
SF-268; read-out: pGI50 (converted)
  GI50: 74.1 µM
SF-268; [8]
  CC50: 100 µM
SF-268; read-out: pTGI (converted)
  TGI: 100 µM
PC-3; read-out: GI50
  GI50: 20 µM
PC-3; [7]
  CC50: > 100 µM
PC-3; read-out: TGI
  TGI: > 100 µM
PC-3; read-out: pGI50 (converted)
  GI50: 20 µM
PC-3; read-out: pTGI (converted)
  TGI: 100 µM
MKN-74; read-out: GI50
  GI50: 30 µM
MKN-74; [7]
  CC50: > 100 µM
MKN-74; read-out: TGI
  TGI: > 100 µM
MKN-74; read-out: pGI50 (converted)
  GI50: 30.2 µM
MKN-74; [8]
  CC50: 100 µM
MKN-74; read-out: pTGI (converted)
  TGI: 100 µM
SNB-75; [7]
  CC50: > 100 µM
SNB-75; read-out: TGI
  TGI: 55 µM
SNB-75; read-out: pGI50 (converted)
  GI50: 8.91 µM
SNB-75; [8]
  CC50: 100 µM
SNB-75; read-out: pTGI (converted)
  TGI: 55 µM
[5]; read-out: GI50
  GI50: 25 µM
[5]; [7]
  CC50: > 100 µM
[5]; read-out: TGI
  TGI: > 100 µM
[5]; read-out: pGI50 (converted)
  GI50: 24.5 µM
[5]; [8]
  CC50: 100 µM
[5]; read-out: pTGI (converted)
  TGI: 100 µM
LOX IMVI; read-out: GI50
  GI50: 35 µM
LOX IMVI; [7]
  CC50: > 100 µM
LOX IMVI; read-out: TGI
  TGI: > 100 µM
LOX IMVI; read-out: pGI50 (converted)
  GI50: 34.7 µM
LOX IMVI; [8]
  CC50: 100 µM
LOX IMVI; read-out: pTGI (converted)
  TGI: 100 µM
[6]
  Activity: 111%
